Screening data deposited in PubChem BioAssay by several laboratories.
The list is not random: actives were taken first. Their share in the collection is about 3%.
MEKK3 PB1 HTS: modulators (inhibitors or enhancers) of MEK5 binding to human MEKK3 PB1 domain; bead-based flow cytometry, Alexa488-MEK5 binding to MEKK3; actives lie on both sides; 0 = blocked by unlabeled MEK5, 100 = vehicle; actives 1.4% (n = 290,000); binding response (% of control), % at 10 µM; Q99759;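 active = binding response more than 3 SD above or below the average of its plate-row segment, actives on both sides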;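 note: Alexa488 bead fluorescence after subtracting the streptavidin-only scavenger bead signal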
Target sequence (Q99759 whole entry, looked up, the tested form may be a part): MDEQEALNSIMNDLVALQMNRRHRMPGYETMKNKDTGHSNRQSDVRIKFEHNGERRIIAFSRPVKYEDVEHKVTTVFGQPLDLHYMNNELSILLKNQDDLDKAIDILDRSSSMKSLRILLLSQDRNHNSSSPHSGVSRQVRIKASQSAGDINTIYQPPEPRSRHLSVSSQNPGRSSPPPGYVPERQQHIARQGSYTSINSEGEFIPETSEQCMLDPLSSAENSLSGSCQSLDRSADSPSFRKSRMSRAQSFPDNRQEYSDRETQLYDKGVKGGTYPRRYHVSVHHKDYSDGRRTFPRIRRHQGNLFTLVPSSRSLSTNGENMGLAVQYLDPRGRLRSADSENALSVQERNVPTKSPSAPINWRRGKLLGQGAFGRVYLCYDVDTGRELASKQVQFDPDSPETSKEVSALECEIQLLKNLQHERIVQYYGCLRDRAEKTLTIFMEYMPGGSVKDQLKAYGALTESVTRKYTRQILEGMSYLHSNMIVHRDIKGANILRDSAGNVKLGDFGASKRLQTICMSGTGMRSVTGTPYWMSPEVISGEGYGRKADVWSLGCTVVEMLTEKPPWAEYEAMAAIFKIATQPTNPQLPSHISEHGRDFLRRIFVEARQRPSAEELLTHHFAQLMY
Apaf1 inhib: human Apaf-1 inhibition; O14727; inhibition, % at 20 µM; actives 0.71% (n = 330,000); reconstituted apoptosome caspase-3 activity, DEVD-Rh110 fluorescence; active = inhibition of at least 40% at 20 µM;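 note: plate controls were DMSO wells for no effect and DEVD-CHO caspase inhibitor wells for full effect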
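detection = Rh110 fluorescence intensity | test system = biochemical Apaf-1 apoptosome reconstitution | also added = cytochrome c and DEVD-Rh110 substrate | schedule = 30 min plus 50 min, RT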
MEKK2wt PB1 HTS: raises or lowers MEK5 binding to wildtype human MEKK2 PB1 domain | AID 1531 | bead flow cytometry, Alexa488-MEK5 binding to MEKK2 WT; actives lie on both sides | actives 1.1% (n = 290,000) | binding response (% of control), % at 10 µM | Q9Y2U5; in the data active = binding response below about 67% or above about 130%
UCH37 inh: human UCH37 deubiquitinating enzyme inhibition. purified proteasome/UCH37, Ub-AMC cleavage fluorescence. inhibition, % (concentration not given with the values). actives 0.33% (n = 330,000). AID 588478;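 active = mean inhibition over replicate wells above about 20%, limit read from the data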;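 note: 0% = compound-free wells with enzyme and 100% = wells lacking proteasome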
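Material: Human UCH37 enzyme supplied as purified proteasome complex | Schedule: 30 min preincubation with enzyme, 25 min cleavage at room temperature | Detection: AMC fluorescence 355/460 nm | Measure: % inhibition of Ub-AMC cleavage fluorescence | Controls: Wells without proteasome as full block, compound-free enzyme plus substrate as uninhibited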
UBC13 inh: blocks human UBC13 polyubiquitin chain formation | inhibition, % at 20 µM | TR-FRET | actives 0.47% (n = 330,000) | AID 485273 | P61088; in the data active = inhibition above about 45%, passing the limit was not always enough
MEKK2 mut-MEK5: signal of MEK5 binding to mutant human MEKK2 PB1 domain; actives 0.35% (n = 290,000); percent response, % at 10 µM; bead flow cytometry, Alexa488-MEK5 binding to MEKK2 mutant; AID 1530; in the data active = percent response above about 24%, passing the limit was not always enough
An asterisk follows results filed as active.

Results for Cc1ccc(C)c(NC(=S)Nc2cccc3cnccc23)c1 ?
MEKK3 PB1 HTS: 81; Apaf1 inhib: 96*; MEKK2wt PB1 HTS: 76; UCH37 inh: 7; UBC13 inh: -73; MEKK2 mut-MEK5: -19

How did O=C(CN1C(=O)c2cccnc2Oc2ccc(Cl)cc21)Nc1ccccc1F do in these assays?
MEKK3 PB1 HTS: 101; Apaf1 inhib: 17; MEKK2wt PB1 HTS: 10*; UCH37 inh: 1; UBC13 inh: 4; MEKK2 mut-MEK5: 10

How did COc1ccc(-n2c(SCC(=O)N3CCOCC3)nc(O)cc2=O)cc1 do in these assays?
MEKK3 PB1 HTS: 106; Apaf1 inhib: -3; MEKK2wt PB1 HTS: 105; UCH37 inh: -1; UBC13 inh: 6; MEKK2 mut-MEK5: 3

Results for O=C(CCNc1n[nH]c(=O)[nH]c1=O)N/N=C/c1ccc(Cl)cc1 ?
MEKK3 PB1 HTS: 99; Apaf1 inhib: 0; MEKK2wt PB1 HTS: 99; UBC13 inh: 3; MEKK2 mut-MEK5: 2

What do the screens show for `CC(C)[C@H](NC(=O)NC1CCCC1)C(=O)O`?
MEKK3 PB1 HTS: 108; Apaf1 inhib: -4; MEKK2wt PB1 HTS: 107; UCH37 inh: 0; UBC13 inh: 4; MEKK2 mut-MEK5: 3

What do the screens show for `CS(=O)(=O)Nc1ccc(C2=NN(S(=O)(=O)c3ccc(F)cc3)C(c3ccco3)C2)cc1` (centres undefined)?
MEKK3 PB1 HTS: 99; Apaf1 inhib: -3; MEKK2wt PB1 HTS: 3.0*; UCH37 inh: 3; UBC13 inh: -5; MEKK2 mut-MEK5: 18

How did O=[N+]([O-])c1cccc(S(=O)(=O)c2ccc(NCCO)c([N+](=O)[O-])c2)c1 do in these assays?
MEKK3 PB1 HTS: 104; Apaf1 inhib: 5; MEKK2wt PB1 HTS: 104; UCH37 inh: 32*; UBC13 inh: 4; MEKK2 mut-MEK5: 8

What do the screens show for `CCC(=O)N(C)/C=C1\Sc2ccccc2C1=O`?
MEKK3 PB1 HTS: 99; Apaf1 inhib: -6; MEKK2wt PB1 HTS: 94; UCH37 inh: 4; UBC13 inh: 1; MEKK2 mut-MEK5: 2

What do the screens show for `COc1ccc(S(=O)(=O)N2CCC(C(=O)NCCC(=O)NCc3ccncc3)CC2)cc1`?
MEKK3 PB1 HTS: 108; Apaf1 inhib: -6; MEKK2wt PB1 HTS: 111; UCH37 inh: 2; UBC13 inh: 0; MEKK2 mut-MEK5: 6

What do the screens show for `Cc1ncc([N+](=O)[O-])n1CCOC(=O)c1ccc(Cl)cc1Cl`?
MEKK3 PB1 HTS: 103; Apaf1 inhib: 2; MEKK2wt PB1 HTS: 102; UCH37 inh: 0; UBC13 inh: 7; MEKK2 mut-MEK5: 7

Results for c1cnc2ncc3sccc3c2c1 ?
MEKK3 PB1 HTS: 93; Apaf1 inhib: -10; MEKK2wt PB1 HTS: 94; UCH37 inh: 28*; UBC13 inh: -2; MEKK2 mut-MEK5: -5

Results for CCC(C)c1ccccc1OCCCCN1CCCC1 (centres undefined) ?
MEKK3 PB1 HTS: 107; Apaf1 inhib: -5; MEKK2wt PB1 HTS: 110; UCH37 inh: 31*; UBC13 inh: 11; MEKK2 mut-MEK5: -1

Results for C=CCn1nnnc1SCC(=O)Nc1cccc(C(F)(F)F)c1 ?
MEKK3 PB1 HTS: 104; Apaf1 inhib: 0; MEKK2wt PB1 HTS: 111; UCH37 inh: 2; UBC13 inh: 5; MEKK2 mut-MEK5: 7

How did CC(C)c1ccc(CNCc2ccccc2)cc1 do in these assays?
MEKK3 PB1 HTS: 105; Apaf1 inhib: -3; MEKK2wt PB1 HTS: 113; UCH37 inh: 1; UBC13 inh: 3; MEKK2 mut-MEK5: 7

Results for O=C1C(Cl)=C(NC2CCCCC2)C(=O)N1c1ccc(Cl)cc1 ?
MEKK3 PB1 HTS: 99; Apaf1 inhib: 3; MEKK2wt PB1 HTS: 98; UCH37 inh: -1; UBC13 inh: 8; MEKK2 mut-MEK5: -1

What do the screens show for `Cc1c(/C=N/Nc2ccc(F)cc2)c(O)n(C)c(=O)c1C#N`?
MEKK3 PB1 HTS: 100; Apaf1 inhib: 13; MEKK2wt PB1 HTS: 95; UCH37 inh: -8; UBC13 inh: -1; MEKK2 mut-MEK5: -3
